According to PMC5028098 (International Journal of Nanomedicine, 2016):

Key:
Format in all cases: cell-based, human
[1] = test system: HUVECs; experiment: Transwell migration; details: HUVECs in TCM from treated MDA-MB231 cells, dose-dependent for HBP
[2] = test system: MMP2; experiment: Western blot of MMP2 in HUVECs incubated with TCM; details: TCM 24 hours, dose-dependent for HBP
Outline: (§1)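 HUVECs (2×10^5) were grown to 90% confluence, starved 12 h in 2% serum, then incubated 24 h with conditioned medium from MDA-MB231 cells treated with graded test-peptide concentrations. Cells were lysed on ice. Equal protein (40 μg, Bradford) was run on 10% SDS-PAGE and blotted to nitrocellulose. Primary antibody incubation was 4 h at 4°C, followed by HRP anti-rabbit IgG (1:2,000). Bands were quantified by densitometry relative to untreated-medium control; three experiments, mean ± SD.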

[3] = test system: MMP9; experiment: Western blot of MMP9 in HUVECs incubated with TCM; details: TCM 24 hours, decreased to a greater extent than MMP2 for HBP
Outline: as §1

VEGF
effect on migration / number of invasive ECs [1]: no inhibitory effect
expression of MMP2 in HUVECs [2]: not affected
expression of MMP9 in HUVECs [3]: not affected
